Here are results for six compounds from ChEMBL document CHEMBL4828755, “A sulfonyl fluoride derivative inhibits EGFRL858R/T790M/C797S by covalent modification of the catalytic lysine” (Eur J Med Chem, 2021).

The target of assay [1] is Epidermal growth factor receptor (Homo sapiens, UniProt P00533, C797S/L858R/T790M). The assay can be described thus: Inhibition of EGFR L858R/T790M/C797S triple mutant (unknown origin) using fluoresceine-labelled poly-GT peptide as substrate incubated for 1 hr by TR-FRET assay. (In general: TR-FRET usually uses a lanthanide donor and a delayed reading to cut background.)
Chain of Epidermal growth factor receptor (P00533 25-1210 T790M/C797S/L858R limits assumed): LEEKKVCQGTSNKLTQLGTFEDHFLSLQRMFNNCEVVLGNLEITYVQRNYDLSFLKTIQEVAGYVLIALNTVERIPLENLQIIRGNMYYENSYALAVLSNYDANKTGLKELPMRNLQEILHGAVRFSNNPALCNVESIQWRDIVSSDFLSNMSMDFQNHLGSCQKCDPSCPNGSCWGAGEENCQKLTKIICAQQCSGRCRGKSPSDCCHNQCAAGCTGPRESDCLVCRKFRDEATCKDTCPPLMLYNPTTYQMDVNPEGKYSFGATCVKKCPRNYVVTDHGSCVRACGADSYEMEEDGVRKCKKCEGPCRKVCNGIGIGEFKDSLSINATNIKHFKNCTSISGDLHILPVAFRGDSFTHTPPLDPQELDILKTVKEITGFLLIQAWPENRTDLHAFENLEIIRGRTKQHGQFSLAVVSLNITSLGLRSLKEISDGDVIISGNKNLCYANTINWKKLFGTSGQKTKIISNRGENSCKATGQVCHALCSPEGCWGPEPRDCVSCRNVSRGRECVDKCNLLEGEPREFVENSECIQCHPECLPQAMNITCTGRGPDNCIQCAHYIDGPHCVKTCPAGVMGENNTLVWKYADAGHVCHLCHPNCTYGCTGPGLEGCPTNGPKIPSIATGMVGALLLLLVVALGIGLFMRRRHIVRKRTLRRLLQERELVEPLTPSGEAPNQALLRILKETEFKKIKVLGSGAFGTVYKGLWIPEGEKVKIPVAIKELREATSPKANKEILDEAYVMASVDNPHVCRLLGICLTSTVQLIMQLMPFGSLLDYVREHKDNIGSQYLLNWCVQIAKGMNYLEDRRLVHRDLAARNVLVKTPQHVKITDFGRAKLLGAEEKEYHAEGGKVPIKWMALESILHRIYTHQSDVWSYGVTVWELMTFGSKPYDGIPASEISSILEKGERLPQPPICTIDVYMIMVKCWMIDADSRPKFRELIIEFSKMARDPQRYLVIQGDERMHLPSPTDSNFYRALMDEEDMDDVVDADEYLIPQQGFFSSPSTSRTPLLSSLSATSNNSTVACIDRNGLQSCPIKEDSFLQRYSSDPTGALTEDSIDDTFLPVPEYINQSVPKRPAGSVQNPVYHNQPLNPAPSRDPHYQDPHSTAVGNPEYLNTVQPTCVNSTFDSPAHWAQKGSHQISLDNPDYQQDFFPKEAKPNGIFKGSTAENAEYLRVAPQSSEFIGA

Assay [2] concerns BaF3. Briefly: Cytotoxicity against mouse BaF3 cells harboring EGFR del19/T790M/C797S triple mutant assessed as inhibition of cell proliferation measured after 72 hrs by MTS assay. The format is functional, cell-based. The essentials: (§1)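 Ba/F3 cells carrying the respective EGFR triple mutant, grown in RPMI-1640 with 2 mM glutamine and 10% FBS at 37°C, 5% CO2. Seeded 20000 cells/well and treated the same day with increasing concentrations (DMSO ≤0.1% final). Viability read by MTS after 72 h, expressed as % inhibition versus untreated controls; at least three independent experiments.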

Assay [3] has as its system BaF3. The assay can be described thus: Cytotoxicity against mouse BaF3 cells harboring EGFR L858R/T790M/C797S triple mutant assessed as inhibition of cell proliferation measured after 72 hrs by MTS assay. It is filed as functional, cell-based. As to conditions: BaF3, 72 h. In a few lines: as §1
(Tetrazolium dyes change colour on reduction, which living cells bring about.)

Assay [4] addresses RAC-beta serine/threonine-protein kinase (Homo sapiens) (UniProt P31751). Briefly: Inhibition of His-tagged full length human recombinant AKT2 expressed in baculovirus expression system at 1 uM by Z'-LYTE assay. The essentials:
(§2)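 Z'-LYTE FRET kinase panel; phosphorylation of a reference peptide measured with ATP at each enzyme's Km. Compounds tested in 1% DMSO at 0.1 and/or 1 μM. Values are means of two independent experiments with standard deviations.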

For assay [5], the target named is Cyclin-dependent kinase 2 (Homo sapiens) (UniProt P24941). Briefly: Inhibition of human recombinant CDK2 at 1 uM by Z'-LYTE assay. In a few lines:
as §2

The target in assay [6] is Fibroblast growth factor receptor 4 (Homo sapiens) (UniProt P22455). The assay can be described thus: Inhibition of His-tagged human recombinant FGFR4 ([…] residues) expressed in baculovirus expression system at 1 uM by Z'-LYTE assay. In a few lines:
as §2

The target in assay [7] is Rho-associated protein kinase 1 (Homo sapiens) (UniProt Q13464). The assay can be described thus: Inhibition of GST-tagged human recombinant ROCK1 (1 to 535 residues) expressed in baculovirus expression system at 1 uM by Z'-LYTE assay. The essentials: as §2
In assay [8] the target is Platelet-derived growth factor receptor alpha (Homo sapiens) (UniProt P16234). Briefly: Inhibition of GST-tagged human recombinant PDGFR alpha (550 to 1089 residues) expressed in baculovirus expression system at 1 uM by Z'-LYTE assay. In a few lines: as §2
Chain of Platelet-derived growth factor receptor alpha (Homo sapiens) (P16234 whole entry, the tested form may be a part): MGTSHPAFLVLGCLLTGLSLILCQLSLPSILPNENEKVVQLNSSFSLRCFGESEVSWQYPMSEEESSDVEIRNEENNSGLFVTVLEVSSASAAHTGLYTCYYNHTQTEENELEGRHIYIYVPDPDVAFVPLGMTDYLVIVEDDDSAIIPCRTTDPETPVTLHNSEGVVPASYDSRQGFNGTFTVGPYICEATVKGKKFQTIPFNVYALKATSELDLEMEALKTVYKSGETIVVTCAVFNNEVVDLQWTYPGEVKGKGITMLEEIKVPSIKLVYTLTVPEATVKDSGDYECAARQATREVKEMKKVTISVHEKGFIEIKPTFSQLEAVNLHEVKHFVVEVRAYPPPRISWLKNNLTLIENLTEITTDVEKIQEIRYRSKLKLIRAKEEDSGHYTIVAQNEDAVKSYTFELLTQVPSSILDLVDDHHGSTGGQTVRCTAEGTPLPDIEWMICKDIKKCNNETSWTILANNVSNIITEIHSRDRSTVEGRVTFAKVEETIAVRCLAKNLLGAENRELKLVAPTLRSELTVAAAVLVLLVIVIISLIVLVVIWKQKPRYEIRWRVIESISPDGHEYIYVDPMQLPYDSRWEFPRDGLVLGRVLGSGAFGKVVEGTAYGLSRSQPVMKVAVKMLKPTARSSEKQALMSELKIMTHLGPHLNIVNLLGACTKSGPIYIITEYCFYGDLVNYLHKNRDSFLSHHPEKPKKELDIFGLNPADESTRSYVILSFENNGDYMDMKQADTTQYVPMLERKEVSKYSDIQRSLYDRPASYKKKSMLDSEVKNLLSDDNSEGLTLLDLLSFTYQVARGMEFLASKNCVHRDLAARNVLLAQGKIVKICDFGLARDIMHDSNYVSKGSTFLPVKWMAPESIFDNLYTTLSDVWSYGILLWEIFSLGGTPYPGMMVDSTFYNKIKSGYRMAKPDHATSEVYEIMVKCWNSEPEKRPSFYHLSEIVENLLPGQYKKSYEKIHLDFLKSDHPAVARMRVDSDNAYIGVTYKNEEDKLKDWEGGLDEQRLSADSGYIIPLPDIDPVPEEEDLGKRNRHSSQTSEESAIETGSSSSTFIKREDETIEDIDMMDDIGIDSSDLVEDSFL
For assay [9], the target named is Tyrosine-protein kinase Lck (Homo sapiens) (UniProt P06239). Briefly: Inhibition of human recombinant LCK at 1 uM by Z'-LYTE assay. The essentials:
as §2

For assay [10], the target named is Mitogen-activated protein kinase 3 (Homo sapiens) (UniProt P27361). The assay can be described thus: Inhibition of GST-tagged human full length recombinant ERK1 expressed in Escherichia coli at 1 uM by Z'-LYTE assay. In a few lines: as §2
For assay [11], the target named is AMP-activated protein kinase, AMPK (Homo sapiens) (UniProt P54646+O43741+P54619+Q9UGJ0+Q9Y478+Q13131+Q9UGI9). Briefly: Inhibition of human recombinant AMPK at 1 uM by Z'-LYTE assay. The format is protein-complex assay. The essentials:
as §2

Assay [12] concerns the target Vascular endothelial growth factor receptor 2 (Homo sapiens) (UniProt P35968). The assay can be described thus: Inhibition of His-tagged human recombinant VEGFR2 (789 to 1356 residues) expressed in baculovirus expression system at 1 uM by Z'-LYTE assay. In a few lines:
as §2

Assay [13] deals with T1, Inhibitor of nuclear factor kappa-B kinase subunit beta (Homo sapiens) (UniProt O14920).
T1 sequence (whole entry): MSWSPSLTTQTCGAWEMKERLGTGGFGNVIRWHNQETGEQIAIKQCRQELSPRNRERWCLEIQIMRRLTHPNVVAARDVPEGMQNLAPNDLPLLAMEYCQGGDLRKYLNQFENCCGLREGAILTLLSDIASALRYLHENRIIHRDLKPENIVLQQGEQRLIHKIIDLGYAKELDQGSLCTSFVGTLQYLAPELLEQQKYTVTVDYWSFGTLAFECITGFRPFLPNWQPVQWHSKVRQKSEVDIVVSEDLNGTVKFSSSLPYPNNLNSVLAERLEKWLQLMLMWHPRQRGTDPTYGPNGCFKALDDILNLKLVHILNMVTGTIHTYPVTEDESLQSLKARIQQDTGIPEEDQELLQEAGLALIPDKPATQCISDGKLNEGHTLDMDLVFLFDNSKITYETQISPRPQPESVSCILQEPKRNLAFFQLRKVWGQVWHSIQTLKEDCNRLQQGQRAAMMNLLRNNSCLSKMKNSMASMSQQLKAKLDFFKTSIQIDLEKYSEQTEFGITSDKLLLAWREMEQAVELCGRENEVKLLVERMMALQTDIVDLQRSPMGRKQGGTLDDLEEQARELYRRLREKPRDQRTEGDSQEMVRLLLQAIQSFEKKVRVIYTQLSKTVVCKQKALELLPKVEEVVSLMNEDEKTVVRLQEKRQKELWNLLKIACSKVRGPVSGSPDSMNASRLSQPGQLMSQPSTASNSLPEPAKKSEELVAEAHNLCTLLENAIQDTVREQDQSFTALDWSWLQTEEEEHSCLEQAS
The assay can be described thus: Inhibition of GST-tagged human full length recombinant IKKbeta expressed in baculovirus expression system at 1 uM by Z'-LYTE assay. The essentials:
as §2

The target in assay [14] is T2, Aurora kinase A (Homo sapiens) (UniProt O14965).
T2 sequence (whole entry): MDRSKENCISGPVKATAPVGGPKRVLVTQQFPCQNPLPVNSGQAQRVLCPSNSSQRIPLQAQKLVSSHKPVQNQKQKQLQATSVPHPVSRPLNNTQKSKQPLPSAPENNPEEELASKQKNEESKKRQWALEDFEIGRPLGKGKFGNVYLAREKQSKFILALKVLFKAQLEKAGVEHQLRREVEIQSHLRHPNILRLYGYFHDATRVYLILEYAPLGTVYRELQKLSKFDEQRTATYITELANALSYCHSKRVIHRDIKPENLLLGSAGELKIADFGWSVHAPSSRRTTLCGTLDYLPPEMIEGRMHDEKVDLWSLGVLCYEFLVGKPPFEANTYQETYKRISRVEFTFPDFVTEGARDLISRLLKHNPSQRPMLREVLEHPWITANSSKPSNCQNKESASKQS
The assay can be described thus: Inhibition of His-tagged human full length recombinant AURKA expressed in baculovirus expression system at 1 uM by Z'-LYTE assay. The essentials:
as §2

For assay [15], the target named is Cyclin-dependent kinase 5 (Homo sapiens) (UniProt Q00535). Briefly: Inhibition of GST/His-tagged human full length recombinant CDK5 expressed in baculovirus expression system at 1 uM by Z'-LYTE assay. In a few lines: as §2
Assay [16] addresses Tyrosine-protein kinase Blk (Homo sapiens) (UniProt P51451). The assay can be described thus: Inhibition of His-tagged human full length recombinant BLK expressed in baculovirus expression system at 1 uM by Z'-LYTE assay. The essentials: as §2
Assay [17] has as its target Tyrosine-protein kinase JAK1 (Homo sapiens) (UniProt P23458). Briefly: Inhibition of GST-tagged human recombinant JAK1 (866 to 1154 residues) expressed in baculovirus expression system at 1 uM by Z'-LYTE assay. In a few lines: as §2
The target in assay [18] is Proto-oncogene tyrosine-protein kinase Src (Homo sapiens) (UniProt P12931). The assay can be described thus: Inhibition of C-terminal His-tagged human recombinant SRC expressed in baculovirus expression system at 1 uM by Z'-LYTE assay. The essentials:
as §2

Assay [19] has as its target Mitogen-activated protein kinase 14 (Homo sapiens) (UniProt Q16539). Briefly: Inhibition of GST-tagged human full length recombinant p38 alpha expressed in Escherichia coli at 1 uM by Z'-LYTE assay. In a few lines: as §2

SMILES strings stand for the structures. The source made the active and inactive calls. No cut-off for these calls is given here. Bounds are passed on as bounds.

By IC50 is commonly meant the midpoint of a concentration-inhibition curve.

Chain of Tyrosine-protein kinase Blk (Homo sapiens) (P51451 2-505 limits assumed): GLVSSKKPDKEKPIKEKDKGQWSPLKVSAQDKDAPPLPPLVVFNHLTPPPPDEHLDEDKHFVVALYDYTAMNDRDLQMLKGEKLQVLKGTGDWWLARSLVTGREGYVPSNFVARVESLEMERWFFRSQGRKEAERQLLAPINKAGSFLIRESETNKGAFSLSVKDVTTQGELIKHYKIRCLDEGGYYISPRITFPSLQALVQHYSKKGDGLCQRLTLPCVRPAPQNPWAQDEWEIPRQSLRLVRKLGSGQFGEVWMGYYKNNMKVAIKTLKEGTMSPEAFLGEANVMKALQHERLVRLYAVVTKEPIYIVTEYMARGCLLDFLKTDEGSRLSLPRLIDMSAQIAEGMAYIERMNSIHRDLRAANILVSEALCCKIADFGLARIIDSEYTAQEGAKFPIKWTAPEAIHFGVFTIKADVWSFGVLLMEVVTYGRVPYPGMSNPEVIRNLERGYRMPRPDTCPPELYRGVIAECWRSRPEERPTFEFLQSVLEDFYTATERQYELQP
Chain of Mitogen-activated protein kinase 14 (Homo sapiens) (Q16539 whole entry): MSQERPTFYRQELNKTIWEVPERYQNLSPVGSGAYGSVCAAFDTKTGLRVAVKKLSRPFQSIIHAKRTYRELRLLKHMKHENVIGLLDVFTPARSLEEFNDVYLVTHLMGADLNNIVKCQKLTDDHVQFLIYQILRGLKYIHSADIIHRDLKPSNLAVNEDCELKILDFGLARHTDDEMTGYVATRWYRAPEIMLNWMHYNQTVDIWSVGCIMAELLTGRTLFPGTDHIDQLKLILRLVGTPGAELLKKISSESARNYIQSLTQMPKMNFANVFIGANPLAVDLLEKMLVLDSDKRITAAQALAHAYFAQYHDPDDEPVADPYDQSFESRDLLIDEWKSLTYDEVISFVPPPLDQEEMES
Chain of RAC-beta serine/threonine-protein kinase (Homo sapiens) (P31751 whole entry): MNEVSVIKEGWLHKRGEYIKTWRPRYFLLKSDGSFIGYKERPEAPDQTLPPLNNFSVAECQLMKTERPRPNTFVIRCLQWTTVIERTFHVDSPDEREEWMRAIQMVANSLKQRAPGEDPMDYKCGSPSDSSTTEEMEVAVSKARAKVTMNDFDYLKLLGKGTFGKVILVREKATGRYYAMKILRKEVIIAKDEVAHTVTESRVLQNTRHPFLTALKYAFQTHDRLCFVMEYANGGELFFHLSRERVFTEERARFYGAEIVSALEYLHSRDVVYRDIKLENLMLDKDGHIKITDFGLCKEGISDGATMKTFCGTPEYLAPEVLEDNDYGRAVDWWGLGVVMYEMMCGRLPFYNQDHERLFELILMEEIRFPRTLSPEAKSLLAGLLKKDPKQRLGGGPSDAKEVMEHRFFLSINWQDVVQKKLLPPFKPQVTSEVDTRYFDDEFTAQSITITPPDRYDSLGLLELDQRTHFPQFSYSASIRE
Chain of Vascular endothelial growth factor receptor 2 (Homo sapiens) (P35968 whole entry, the tested form may be a part): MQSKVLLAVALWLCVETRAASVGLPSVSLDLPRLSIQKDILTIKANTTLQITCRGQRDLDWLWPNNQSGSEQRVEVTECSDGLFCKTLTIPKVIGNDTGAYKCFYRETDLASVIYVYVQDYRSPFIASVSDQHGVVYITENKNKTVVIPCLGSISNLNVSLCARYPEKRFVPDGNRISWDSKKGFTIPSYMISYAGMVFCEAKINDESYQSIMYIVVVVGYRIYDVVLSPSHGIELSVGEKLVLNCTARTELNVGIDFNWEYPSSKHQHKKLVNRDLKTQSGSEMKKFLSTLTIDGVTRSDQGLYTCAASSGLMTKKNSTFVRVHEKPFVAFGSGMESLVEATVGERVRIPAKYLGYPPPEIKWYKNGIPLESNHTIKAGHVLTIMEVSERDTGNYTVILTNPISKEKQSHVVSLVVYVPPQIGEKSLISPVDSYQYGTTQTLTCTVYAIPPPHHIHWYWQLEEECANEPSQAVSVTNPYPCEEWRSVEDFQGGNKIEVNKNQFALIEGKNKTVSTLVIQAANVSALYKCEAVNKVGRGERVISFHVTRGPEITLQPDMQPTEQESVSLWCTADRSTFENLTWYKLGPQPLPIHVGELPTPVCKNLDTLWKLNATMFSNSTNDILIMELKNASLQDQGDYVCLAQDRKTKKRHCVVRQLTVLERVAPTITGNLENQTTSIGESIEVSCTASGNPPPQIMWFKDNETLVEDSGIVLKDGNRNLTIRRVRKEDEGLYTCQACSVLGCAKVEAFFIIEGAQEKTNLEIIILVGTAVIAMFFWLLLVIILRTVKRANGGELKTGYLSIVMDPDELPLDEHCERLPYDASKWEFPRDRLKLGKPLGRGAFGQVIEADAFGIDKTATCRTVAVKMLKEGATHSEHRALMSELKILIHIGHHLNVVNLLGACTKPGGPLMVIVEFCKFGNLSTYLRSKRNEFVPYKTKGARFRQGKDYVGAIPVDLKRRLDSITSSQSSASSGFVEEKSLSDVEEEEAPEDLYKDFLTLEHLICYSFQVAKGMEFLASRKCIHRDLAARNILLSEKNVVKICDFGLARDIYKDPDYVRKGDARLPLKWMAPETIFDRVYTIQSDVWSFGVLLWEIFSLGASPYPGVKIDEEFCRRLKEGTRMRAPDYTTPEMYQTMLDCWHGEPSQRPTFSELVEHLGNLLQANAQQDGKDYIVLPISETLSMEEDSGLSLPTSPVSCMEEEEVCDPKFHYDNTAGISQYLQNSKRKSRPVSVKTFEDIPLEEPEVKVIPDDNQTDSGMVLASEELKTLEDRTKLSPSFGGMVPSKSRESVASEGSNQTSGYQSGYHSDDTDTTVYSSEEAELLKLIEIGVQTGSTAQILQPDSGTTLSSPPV

Take `C=CS(=O)(=O)Nc1cccc(Nc2nc(Nc3ccc(N4CCN(C(C)=O)CC4)cc3OC)ncc2Cl)c1`: half-maximal inhibition in assay [1] (IC50) required 675 nM.
On the same count and under the same terms, in the case of `COc1cc(N2CCN(C(C)=O)CC2)ccc1Nc1ncc(Cl)c(Nc2cccc(NCCS(=O)(=O)F)c2)n1` it was 458 nM.
For the compound `C=CC(=O)Nc1cc(Nc2nccc(-c3cn(C)c4ccccc34)n2)c(OC)cc1N(C)CCN(C)C` [OSIMERTINIB], in the assay on BaF3 [2], the outcome was inactive. Also, the IC50 in the assay with BaF3 [3] was more than 3000 nM.
`COc1cc(N2CCN(C(C)=O)CC2)ccc1Nc1ncc(Cl)c(Nc2cccc(NC(=O)CCl)c2)n1` displayed an IC50 in assay [1] of 946 nM.
The same measure, in the same setting: in the case of `COc1cc(N2CCN(C(C)=O)CC2)ccc1Nc1ncc(Cl)c(Nc2cccc(C(=O)Oc3ccc(F)cc3)c2)n1` it was more than 10000 nM.
As to `COc1cc(N2CCN(C(C)=O)CC2)ccc1Nc1ncc(Cl)c(Nc2cccc(NC(C)=O)c2)n1`, the inhibition entry in assay [4], in [5], in assay [6], in assay [7], in assay [9] and in [10] was “inactive” each time. The inhibition result in assay [11], in assay [13], in [14], in [15], in assay [16] and in assay [18] was “inactive” each time. Besides, the inhibition entry in [19] was “inactive”. Also, the inhibition entry in [8], in [12] and in assay [17] was “Active” in each case. Besides, in assay [1], the IC50 stood at 1100 nM.
